# From ChEMBL document CHEMBL4334422, “Toxicities and beneficial protection of H2S donors based on nonsteroidal anti-inflammatory drugs” (Medchemcomm, 2019)
# Activity calls are given as the source filed them. The rule behind the calls is not given here.
# How the values were obtained:
# [1] = Toxicity in Wistar kyoto rat assessed as visible gaps in kidney tissue at 10 mg/kg, ip administered for 14 days by H and E staining based assay; type: organism-based; conditions: in vivo, 336 h
# How it was run: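 WKY rats were dosed intraperitoneally at 10 mg/kg daily for 14 days, using the 10% 1,3-propanediol vehicle, with a vehicle control group. Liver and kidney were collected and fixed immediately in 4% glutaraldehyde. Sections were stained with haematoxylin and eosin and scored for structural change under light microscopy.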
# [2] = Toxicity in Wistar kyoto rat assessed as abnormal nuclear morphology in liver tissue at 10 mg/kg, ip administered for 14 days by TEM assay; type: organism-based; conditions: in vivo, 336 h
# How it was run: (§1)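 WKY rats were given 10 mg·kg⁻¹ intraperitoneally daily for 14 days, with vehicle-treated controls. Liver and kidney were collected and fixed in 4% glutaraldehyde. Tissue was examined after HE staining by light microscopy and by transmission electron microscopy at 6000, 10000 and 20000-fold.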
# [3] = Toxicity in Wistar kyoto rat assessed as increase in lipid droplets in cytoplasm in liver tissue at 10 mg/kg, ip administered for 14 days by TEM assay; type: organism-based; conditions: in vivo, 336 h
# How it was run: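 After 14 days of daily intraperitoneal dosing at 10 mg/kg in WKY rats, with vehicle controls, liver and kidney were fixed in 4% glutaraldehyde. Ultrastructure was examined by transmission electron microscopy at 6000-, 10000- and 20000-fold magnification.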
# [4] = Toxicity in Wistar kyoto rat assessed as swollen gastric cell at 10 mg/kg, ip administered for 14 days by H and E staining based optical microscopic method; type: organism-based; conditions: in vivo, 336 h
# How it was run: (§2)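 WKY rats, 3 per group, were dosed for 14 days, with the compound at 10 mg/kg per dose and the ibuprofen comparator at 6.1 mg/kg. Rats were anaesthetised with ether and killed by cervical dislocation. Stomach and intestine were sectioned at 5-10 µm, stained with haematoxylin and eosin, and examined by optical microscopy.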
# [5] = Toxicity in Wistar kyoto rat assessed as reduction in intestinal mucosal congestion symptoms at 10 mg/kg, ip administered for 14 days by H and E staining based optical microscopic method; type: organism-based; conditions: in vivo, 336 h; how it was run: as §2
# [6] = Toxicity in Wistar kyoto rat assessed as congestion in renal tissue at 10 mg/kg, ip administered for 14 days by H and E staining based assay; type: organism-based; conditions: in vivo, 336 h; how it was run: as §1
# Rattus norvegicus = test: Antihypertensive activity in ip dosed spontaneously hypertensive Wistar kyoto rat assessed as reduction in systolic arterial pressure administered for 6 hrs and measured every 30 mins post treatment by tail-cuff method; type: functional, organism-based
# How it was run: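 Male SHRs (8 weeks, 300 ± 25 g; 6 per group), given compound intraperitoneally once daily at 8 am in 0.5% (w/v) sodium carboxymethyl cellulose/DMSO 3/1 (v/v), 2 mL·kg⁻¹. Vehicle-treated SHR and WKY controls. SBP, DBP and heart rate were measured by tail-cuff on awake, restrained rats before dosing, then every 30 min for 6 h. Values are mean ± SD of four independent experiments.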
# H9c2 = test: Cytoprotective activity against H2O2-induced toxicity in rat H9c2 cells assessed as increase in cell repair at 10 to 80 uM pretreated with compound followed by H2O2 addition and measured after 1 to 8 hrs by giemsa staining based microscopic method; type: functional
# How it was run: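 H9c2 cells were injured with H₂O₂ (400 µM) for 1, 4 or 8 h to give light, medium and heavy damage, in the presence of compound at 10–80 µM. Acetaminophen or ibuprofen served as controls. Viability was measured as mean ± SD of three experiments. SOD and MDA contents were measured as mean ± SD of four experiments. Morphology was assessed by Giemsa staining under light microscopy.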
compound,measurement,setting,value
CC(C)Cc1ccc(C(C)C(=O)Oc2ccc(C(N)=S)cc2)cc1 (stereo not drawn),Activity,[1],Toxic
same,Activity,[2],Toxic
same,Activity,[3],Toxic
same,Activity,[4],Non-Toxic
same,Activity,[5],Non-Toxic
CC(C)Cc1ccc(C(C)C(=O)Oc2ccc(-c3cc(=S)ss3)cc2)cc1 (stereo not drawn),Activity,[6],Toxic
CC(=O)Nc1ccc(OC(=O)CCCCC2CCSS2)cc1 (stereo not drawn),Activity,Rattus norvegicus,Dose-dependent effect
same,Activity,H9c2,Active
